Consider 36 molecules from ChEMBL document CHEMBL1128548, “Synthesis and evaluation of 5-amino-5,6,7,8-tetrahydroquinolinones as potential agents for the treatment of Alzheimer's disease” (J Med Chem, 1995).

The structures appear in SMILES notation. Where “and” joins values, the source holds several entries; their conditions need not be identical. Identical values can stand only once. Calls of active or inactive are those of the source. Some results are limits rather than exact numbers.

Assay [1] has as its target T1, Acetylcholinesterase (Rattus norvegicus, UniProt P37136).
T1 sequence (P37136 whole entry): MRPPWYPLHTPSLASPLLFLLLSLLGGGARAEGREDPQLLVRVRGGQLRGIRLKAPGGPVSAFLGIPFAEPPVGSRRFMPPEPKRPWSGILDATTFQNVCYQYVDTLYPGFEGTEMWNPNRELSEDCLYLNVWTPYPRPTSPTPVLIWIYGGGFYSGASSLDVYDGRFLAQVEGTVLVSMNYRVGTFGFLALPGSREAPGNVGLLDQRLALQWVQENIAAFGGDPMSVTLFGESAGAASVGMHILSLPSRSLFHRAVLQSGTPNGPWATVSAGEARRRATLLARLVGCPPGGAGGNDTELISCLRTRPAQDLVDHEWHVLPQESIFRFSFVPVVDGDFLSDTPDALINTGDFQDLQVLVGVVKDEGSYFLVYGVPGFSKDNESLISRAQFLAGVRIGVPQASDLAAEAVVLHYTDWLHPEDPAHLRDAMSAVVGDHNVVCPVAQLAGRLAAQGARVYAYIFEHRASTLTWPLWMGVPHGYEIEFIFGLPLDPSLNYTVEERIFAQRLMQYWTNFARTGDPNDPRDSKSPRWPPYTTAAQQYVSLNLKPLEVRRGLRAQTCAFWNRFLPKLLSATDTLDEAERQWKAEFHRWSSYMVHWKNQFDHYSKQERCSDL
Briefly: Acetylcholinesterase inhibitory activity in rat striatal homogenates.

For assay [2], the species on record is Mus musculus. Briefly: Active dose for reversal of Scopolamine dementia(SDDA) activity in mouse; NA =' not active'. Format: functional, organism-based. The method, boiled down:
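Male CFW mice, 15 per group (vehicle/vehicle, scopolamine/vehicle, scopolamine/drug). Scopolamine hydrobromide 3.0 mg/kg sc 30 min before training, test compound in distilled water 5 min before. Step-through passive avoidance retested 24 h later without shock, recording latency. Cutoff is the second-longest scopolamine/vehicle latency. A dose is active if 20% of mice exceed the cutoff.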

Assay [3] concerns Mus musculus. Briefly: Active dose for reversal of Scopolamine dementia activity in mouse following s.c. administration. The format is functional. The essentials: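 Male CFW mice, 15 per group (vehicle/vehicle, scopolamine/vehicle, scopolamine/drug). Scopolamine hydrobromide 3.0 mg/kg sc 30 min before training, then test compound in distilled water 5 min before. One-trial dark passive avoidance, retested 24 h later without injection or shock. Cutoff is the second-longest scopolamine/vehicle latency. Dose is active when 20% of animals exceed cutoff. Test valid if cutoff <120 s.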

For orientation: IC50 means the concentration that gives 50% inhibition. For `Cc1ccc(CCNC2CCCc3c2ccc(=O)n3C)cc1` (stereo not given), it took 18.2 µM to reach half-maximal inhibition in assay [1] (IC50).

For the molecule `CC1(N)CCCc2nc(O)ccc21` (stereo not given), in assay [1], the concentration for half-maximal inhibition (IC50) was more than 100 µM.

Take `CCCn1c2c(ccc1=O)C(NCCc1ccccn1)CCC2` (stereo not given): in assay [2], the Active dose entry was “inactive”. In assay [1], this molecule had an IC50 of 4.34 µM.

As for `CC(C)Cn1c2c(ccc1=O)C(NCCc1ccc(Cl)c(Cl)c1)CCC2` (stereo not given), the IC50 in assay [1] is 23.4 µM.

With `CC(C)=CCn1c2c(ccc1=O)C(NCCc1cc(Cl)cc(Cl)c1)CCC2` (stereo not given), 0.8 µM corresponded to half-maximal inhibition in assay [1] (IC50).

Regarding `C=CCn1c2c(ccc1=O)C(NCCc1ccc(Cl)c(Cl)c1)CCC2` (stereo not given), in assay [1], 9.21 µM corresponded to half-maximal inhibition (IC50).

In assay [1], `CC(C)CCn1c2c(ccc1=O)C(NCCc1ccc(Cl)c(Cl)c1)CCC2` (stereo not given) returned an IC50 of 2.34 µM. In addition, in assay [3], the Active dose came to 3 mg/kg.

In the case of `CC(C)=CCn1c2c(ccc1=O)C(NCCc1ccc(Cl)cc1Cl)CCC2` (stereo not given), the IC50 in assay [1] was found to be 0.79 µM. Moreover, the Active dose in assay [3] was 1 mg/kg and 3 mg/kg.

`CC(C)=CCn1c2c(ccc1=O)C(NCCc1ccc(O)cc1)CCC2` (stereo not given): in assay [1], half-maximal inhibition (IC50) was put at 0.4 µM.

The molecule `CCCn1c2c(ccc1=O)C(NCCC(C)(C)C)CCC2` (stereo not given) yielded an IC50 in assay [1] of 15.6 µM.

In assay [1], `CCCCCCCCCCn1c2c(ccc1=O)C(NCCc1ccc(Cl)c(Cl)c1)CCC2` (stereo not given) gave an IC50 of 33.7 µM.

In assay [1], `NC1(Cc2ccccc2)CCCc2[nH]c(=O)ccc21` (stereo not given) gave an IC50 of more than 100 µM.

For the molecule `CC(C)=CCn1c2c(ccc1=O)C(NCCc1ccc(F)c(F)c1)CCC2` (stereo not given), in assay [1], the concentration for half-maximal inhibition (IC50) turned out to be 0.98 µM.

With `CC(C)=CCn1c2c(ccc1=O)C(NCCc1ccc(Cl)c(C(F)(F)F)c1)CCC2` (stereo not given), the Active dose entry in assay [2] is “inactive”. This molecule also had an IC50 in assay [1] of 0.79 µM.

Regarding `C=C(C)Cn1c2c(ccc1=O)C(NCCc1ccc(Cl)c(Cl)c1)CCC2` (stereo not given), in assay [1], half-maximal inhibition (IC50) was put at 5.32 µM. Besides, in assay [3], the Active dose is 3 mg/kg.

In assay [1], `CCCn1c2c(ccc1=O)C(NCCc1cccs1)CCC2.O=C(O)/C=C/C(=O)O` (stereo not given) returned an IC50 of 5.97 µM.

In assay [1], `CC(C)n1c2c(ccc1=O)C(NCCc1ccc(Cl)c(Cl)c1)CCC2` (stereo not given) returned an IC50 of 34.5 µM.

For `CCCCCCn1c2c(ccc1=O)C(NCCc1ccc(Cl)c(Cl)c1)CCC2` (stereo not given), the IC50 in assay [1] is 3.71 µM.

The molecule `C/C=C1\[C@H]2C=C(C)C[C@]1(N)c1ccc(=O)[nH]c1C2` [HUPERZINE A] had a concentration for half-maximal inhibition (IC50) in assay [1] of 0.08 µM.

Turning to `O=c1ccc2c(n1CCc1ccccc1)CCCC2NCCc1ccc(Cl)c(Cl)c1` (stereo not given), in assay [1], half-maximal inhibition (IC50) required 50.4 µM.

In assay [1], `Cn1c2c(ccc1=O)C(C)(N)CCC2` (stereo not given) registered an IC50 of more than 100 µM.

The molecule `O=c1ccc2c(n1Cc1ccccc1)CCCC2NCCc1ccc(Cl)c(Cl)c1` (stereo not given) displayed an IC50 in assay [1] of 17.3 µM.

Regarding `CCCn1c2c(ccc1=O)C(NC1Cc3ccccc3C1)CCC2` (stereo not given), in assay [1], inhibition was half-maximal at 3.91 µM (IC50). In assay [3], the Active dose was 1 mg/kg.

In assay [1], `Cn1c2c(ccc1=O)C(NCc1ccccc1)CCC2` (stereo not given) registered an IC50 of more than 100 µM.

`COc1ccc(CCNC2CCCc3c2ccc(=O)n3CC=C(C)C)cc1OC` (stereo not given) yielded an IC50 in assay [1] of 1.64 µM.

In the case of `CC(C)=CCn1c2c(ccc1=O)C(NCCc1cccc(Cl)c1)CCC2` (stereo not given), the Active dose result in assay [2] is “inactive”. In assay [1], this molecule showed an IC50 of 0.52 µM.

Regarding `Cn1c2c(ccc1=O)C(NCCCc1ccccc1)CCC2` (stereo not given), in assay [1], inhibition was half-maximal at 48.4 µM (IC50).

For the molecule `COc1cccc(CCNC2CCCc3c2ccc(=O)n3CC=C(C)C)c1` (stereo not given), the IC50 in assay [1] was 1.1 µM.

As for `Cn1c2c(ccc1=O)C(NCCc1ccc(C(F)(F)F)cc1)CCC2` (stereo not given), in assay [1], it took 12.9 µM to reach half-maximal inhibition (IC50).

In turn, `CC(C)=CCn1c2c(ccc1=O)C(NCCc1ccccc1Cl)CCC2` (stereo not given) displayed an IC50 in assay [1] of 0.52 µM.

On to `CC(C)=CCn1c2c(ccc1=O)C(NCCc1ccc(Cl)c(Cl)c1)CCC2` (stereo not given), for which the IC50 in assay [1] came out at 0.51 µM.

With `Oc1ccc2c(n1)CCCC2NCCc1ccccc1` (stereo not given), the IC50 in assay [1] was more than 100 µM.

In assay [1], `Cn1c2c(ccc1=O)C(NCCc1ccccc1)CCC2` (stereo not given) displayed an IC50 of 18.6 µM. In addition, the Active dose in assay [3] is 1 mg/kg.

In assay [1], `CC(C)=CCn1c2c(ccc1=O)C(NCCc1cc(Cl)ccc1Cl)CCC2` (stereo not given) returned a 50% inhibitory concentration (IC50) of 1.36 µM.

`CC(C)=CCn1c2c(ccc1=O)C(N)CCC2` (stereo not given) displayed an IC50 in assay [1] of more than 100 µM.

With `CCCn1c2c(ccc1=O)C(NCCc1c[nH]c3ccccc13)CCC2` (stereo not given), the IC50 in assay [1] is 3.16 µM. The Active dose in assay [3] was 3 mg/kg.
